In ChEMBL document CHEMBL1139890, “Cucurbitane glycosides from the fruits of Siraitia gros venorii and their inhibitory effects on Epstein-Barr virus activation” (2007) one finds Activity and Ratio data, which are given here for nine compounds.

Assay [1] relates to Human gammaherpesvirus 4. Put plainly: Inhibitory effect on TPA-induced Epstein-Barr virus early antigen activation in Raji cells at 10 mol ratio/32 pmol TPA relative to TPA. The format is functional. On the set-up: scale not given: the % may be the effect or the level left. In a few lines: (§1)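 Raji cells induced with TPA at 32 pmol (20 ng), taken as 100%. Compounds given as molar ratio to TPA. EBV-EA induction is scored against this TPA-only positive control. Raji cell viability is reported as a percentage. IC50 is the molar ratio to TPA giving 50% inhibition of the positive control.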

Assay [2] is described as follows: Inhibitory ratio on NOR1-induced NO activation in human Chang liver cells assessed as nitric oxide scavenging activity relative to NOR1. It counts as functional. In a few lines: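 Chang liver cells (normal human hepatic cells) were used with NOR 1, an NO donor, as the NO source. Compounds were tested at 350 nmol. Scavenging of NO generated by NOR 1 is given as an inhibitory ratio. The ratio for NOR 1 alone (positive control, 350 nm) is set at 1.0.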

The subject of assay [3] is Human gammaherpesvirus 4. Put plainly: Inhibitory effect on TPA-induced Epstein-Barr virus early antigen activation in Raji cells at 1000 mol ratio/32 pmol TPA relative to TPA. On the set-up: scale not given: the % may be the effect or the level left. The format is functional. In a few lines: as §1
The test system of assay [4] is Human gammaherpesvirus 4. The experiment in a line: Inhibitory effect on TPA-induced Epstein-Barr virus early antigen activation in Raji cells at 100 mol ratio/32 pmol TPA relative to TPA. On the set-up: scale not given: the % may be the effect or the level left. It counts as functional. In a few lines:
as §1

Another assay relates to Raji. The experiment in a line: Cell viability of Raji cells at 1000 mol ratio/32 pmol TPA. It counts as functional, Homo sapiens. Summed up: as §1
Assay [5] deals with Human gammaherpesvirus 4. The experiment in a line: Inhibitory effect on TPA-induced Epstein-Barr virus early antigen activation in Raji cells at 500 mol ratio/32 pmol TPA relative to TPA. The format is functional. On the set-up: scale not given: the % may be the effect or the level left. Summed up: as §1

In the case of `C[C@H](CC[C@@H](O[C@@H]1O[C@H](CO)[C@@H](O)[C@H](O)[C@H]1O)C(C)(C)O)[C@H]1CC[C@@]2(C)[C@@H]3CC=C4[C@@H](CC[C@H](O[C@@H]5O[C@H](CO[C@@H]6O[C@H](CO)[C@@H](O)[C@H](O)[C@H]6O)[C@@H](O)[C@H](O)[C@H]5O)C4(C)C)[C@]3(C)[C@H](O)C[C@]12C` [MOGROSIDE III A2], the Activity with Human gammaherpesvirus 4 [1] amounted to 100%; with Human gammaherpesvirus 4 [3], 5.1%; in the assay on Human gammaherpesvirus 4 [4], 75.3%; in the assay on Raji, 70%; with Human gammaherpesvirus 4 [5], 24%. Also, in assay [2], the Ratio is 1.5.

For `CC1(C)N([O])C(c2ccc(C(=O)O)cc2)=[N+]([O-])C1(C)C`, in assay [2], the Ratio was 8.

With `C[C@H](CC[C@@H](O)C(C)(C)O[C@@H]1O[C@H](CO)[C@@H](O)[C@H](O)[C@H]1O)[C@H]1CC[C@@]2(C)[C@@H]3CC=C4[C@@H](CC[C@H](O[C@@H]5O[C@H](CO)[C@@H](O)[C@H](O)[C@H]5O)C4(C)C)[C@]3(C)[C@H](O)C[C@]12C` [MOGROSIDE II B], the Activity was 100% with Human gammaherpesvirus 4 [1]; 7.2% in the assay on Human gammaherpesvirus 4 [3]; 76% in the assay with Human gammaherpesvirus 4 [4]; 70% in the assay with Raji; 26% with Human gammaherpesvirus 4 [5]. Moreover, in assay [2], the Ratio is 1.5.

`CC1(C)[C@@H](O[C@H]2O[C@H](C(=O)O)[C@@H](O)[C@H](O)[C@H]2O[C@@H]2O[C@H](C(=O)O)[C@@H](O)[C@H](O)[C@H]2O)CC[C@]2(C)[C@H]3C(=O)C=C4[C@@H]5C[C@@](C)(C(=O)O)CC[C@]5(C)CC[C@@]4(C)[C@]3(C)CC[C@@H]12` [GLYCYRRHIZIN]: the Ratio in assay [2] turned out to be 2.2.

With `C[C@H](CC[C@@H](O[C@@H]1O[C@H](CO)[C@@H](O)[C@H](O)[C@H]1O)C(C)(C)O)[C@H]1CC[C@@]2(C)[C@@H]3C(=O)C=C4[C@@H](CC[C@H](O[C@@H]5O[C@H](CO)[C@@H](O)[C@H](O)[C@H]5O)C4(C)C)[C@]3(C)[C@H](O)C[C@]12C`, the Activity with Human gammaherpesvirus 4 [1] is listed as 100%; with Human gammaherpesvirus 4 [3], 7.7%; with Human gammaherpesvirus 4 [4], 80.8%; with Raji it was 70%; in the assay on Human gammaherpesvirus 4 [5], 24.4%. Further, the Ratio in assay [2] stood at 1.5.

Regarding `C[C@H](CC[C@@H](O[C@@H]1O[C@H](CO[C@@H]2O[C@H](CO)[C@@H](O)[C@H](O)[C@H]2O)[C@@H](O)[C@H](O)[C@H]1O)C(C)(C)O)[C@H]1CC[C@@]2(C)[C@@H]3CC=C4[C@@H](CC[C@H](O[C@@H]5O[C@H](CO)[C@@H](O)[C@H](O)[C@H]5O)C4(C)C)[C@]3(C)CC[C@]12C`, the Activity with Human gammaherpesvirus 4 [1] is reported as 100%; with Human gammaherpesvirus 4 [3], 10.6%; in the assay with Human gammaherpesvirus 4 [4], 81.9%; with Raji, 70%; with Human gammaherpesvirus 4 [5], 25.7%. For the same compound, the Ratio in assay [2] was found to be 1.5.

On to `CC1=C(/C=C/C(C)=C/C=C/C(C)=C/C=C/C=C(C)/C=C/C=C(C)/C=C/C2=C(C)CCCC2(C)C)C(C)(C)CCC1` [BETA CAROTENE], for which the Activity with Human gammaherpesvirus 4 [1] is 100%; in the assay with Human gammaherpesvirus 4 [3], 8.6%; with Raji, 70%.

On to `C[C@H](CC[C@@H](O[C@@H]1O[C@H](CO[C@@H]2O[C@H](CO)[C@@H](O)[C@H](O)[C@H]2O)[C@@H](O)[C@H](O)[C@H]1O)C(C)(C)O)[C@H]1CC[C@@]2(C)[C@@H]3CC=C4[C@@H](CC[C@H](O[C@@H]5O[C@H](CO[C@@H]6O[C@H](CO)[C@@H](O)[C@H](O)[C@H]6O)[C@@H](O)[C@H](O)[C@H]5O)C4(C)C)[C@]3(C)C(=O)C[C@]12C` [11-OXOMOGROSIDE IV A], for which the Activity was 100% in the assay on Human gammaherpesvirus 4 [1]; 10.3% in the assay on Human gammaherpesvirus 4 [3]; 82.5% in the assay on Human gammaherpesvirus 4 [4]; 70% in the assay with Raji; 27.3% with Human gammaherpesvirus 4 [5]. Also, the Ratio in assay [2] amounted to 1.4.

For `C[C@H](CC[C@@H](O[C@@H]1O[C@H](CO[C@@H]2O[C@H](CO)[C@@H](O)[C@H](O)[C@H]2O)[C@@H](O)[C@H](O)[C@H]1O)C(C)(C)O)[C@H]1CC[C@@]2(C)[C@@H]3CC=C4[C@@H](CC[C@H](O)C4(C)C)[C@]3(C)C(=O)C[C@]12C`, the Activity in the assay with Human gammaherpesvirus 4 [1] stood at 100%; in the assay on Human gammaherpesvirus 4 [3] it was 8.5%; in the assay on Human gammaherpesvirus 4 [4], 80.6%; in the assay on Raji it was 70%; in the assay on Human gammaherpesvirus 4 [5] it was 25%. The Ratio in assay [2] is 1.4.
